Laboratory results published in ChEMBL document CHEMBL1914430, “Synthesis of some new 1,3,5-trisubstituted pyrazolines bearing benzene sulfonamide as anticancer and anti-inflammatory agents” (Bioorg Med Chem Lett, 2011).
Calls of active or inactive are those of the source. The rule behind the calls is not given here.

Key:
[1] = tested on: Rattus norvegicus; experiment: Antiinflammatory activity in Wistar rat assessed as inhibition of carrageenan-induced hind paw edema at 20 mg/kg, po administered 30 mins before carrageenan challenge measured after 3 hrs by plethysmometer; assay type: functional
Outline: (§1)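 Wistar rats of either sex, 150–175 g, fasted 16 h, n = 6 per group. Compound given orally at 20 mg/kg as a suspension in 1% CMC in water (10 mL/kg); controls got vehicle only. After 30 min, 0.1 mL of 1% carrageenan in saline was injected subplantar into the left hind paw. Paw volume was measured by plethysmometer at 0, 3 and 5 h. Inhibition = (1 − Vt/Vc) × 100, reported as mean ± SEM.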

[2] = tested on: Rattus norvegicus; experiment: Antiinflammatory activity in Wistar rat assessed as inhibition of carrageenan-induced hind paw edema at 20 mg/kg, po administered 30 mins before carrageenan challenge measured after 5 hrs by plethysmometer; assay type: functional; outline: as §1
[3] = tested on: Rattus norvegicus; experiment: Toxicity in Wistar rat assessed as appearance of ulcerogenic lesions in stomach at 60 mg/kg, po; assay type: organism-based; set-up: dose 60 mg/kg, route oral; settings: in vivo
Outline: (§2)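 Wistar rats, 160–220 g, fasted 24 h, six per group. Compound given orally at 60 mg/kg as a suspension in 1% w/v CMC (10 mL/kg); controls got vehicle only. Animals were killed under ether anaesthesia 6 h after treatment, and stomachs were opened along the greater curvature and examined for lesions and bleeding.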

[4] = tested on: Rattus norvegicus; experiment: Toxicity in Wistar rat assessed as appearance of ulcerogenic bleeding in stomach at 60 mg/kg, po; assay type: organism-based; set-up: dose 60 mg/kg, route oral; settings: in vivo; outline: as §2
[5] = molecular target: Prostaglandin G/H synthase 1 (Bos taurus) (UniProt O62664); experiment: Inhibition of bovine COX1 assessed as PGE2 production preincubated for 10 mins by ELISA
Sequence of Prostaglandin G/H synthase 1 (Bos taurus) (O62664 whole entry): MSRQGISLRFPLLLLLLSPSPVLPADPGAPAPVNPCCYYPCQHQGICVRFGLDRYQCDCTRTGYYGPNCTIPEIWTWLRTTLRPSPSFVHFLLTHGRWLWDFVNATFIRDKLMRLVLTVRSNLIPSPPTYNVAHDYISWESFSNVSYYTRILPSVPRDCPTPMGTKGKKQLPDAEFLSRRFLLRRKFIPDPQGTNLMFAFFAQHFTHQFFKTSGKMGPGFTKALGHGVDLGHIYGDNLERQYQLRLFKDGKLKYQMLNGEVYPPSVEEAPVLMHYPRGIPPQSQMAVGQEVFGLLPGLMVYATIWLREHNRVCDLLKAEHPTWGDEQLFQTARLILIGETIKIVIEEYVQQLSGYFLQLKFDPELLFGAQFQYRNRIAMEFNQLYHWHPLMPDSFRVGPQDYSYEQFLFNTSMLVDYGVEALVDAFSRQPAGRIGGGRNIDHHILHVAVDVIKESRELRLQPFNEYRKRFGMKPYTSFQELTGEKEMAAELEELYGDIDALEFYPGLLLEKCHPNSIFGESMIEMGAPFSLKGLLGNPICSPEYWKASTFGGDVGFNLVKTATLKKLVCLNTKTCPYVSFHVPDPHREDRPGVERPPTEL
Outline: (§3)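 In vitro inhibition of bovine COX-1 and COX-2 measured with a COX inhibitor screening kit, following the Gierse et al. method.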

[6] = molecular target: Prostaglandin G/H synthase 2 (Bos taurus) (UniProt O62698); experiment: Inhibition of bovine COX2 assessed as PGE2 production preincubated for 10 mins by ELISA; outline: as §3
Sequence of Prostaglandin G/H synthase 2 (Bos taurus) (O62698 whole entry): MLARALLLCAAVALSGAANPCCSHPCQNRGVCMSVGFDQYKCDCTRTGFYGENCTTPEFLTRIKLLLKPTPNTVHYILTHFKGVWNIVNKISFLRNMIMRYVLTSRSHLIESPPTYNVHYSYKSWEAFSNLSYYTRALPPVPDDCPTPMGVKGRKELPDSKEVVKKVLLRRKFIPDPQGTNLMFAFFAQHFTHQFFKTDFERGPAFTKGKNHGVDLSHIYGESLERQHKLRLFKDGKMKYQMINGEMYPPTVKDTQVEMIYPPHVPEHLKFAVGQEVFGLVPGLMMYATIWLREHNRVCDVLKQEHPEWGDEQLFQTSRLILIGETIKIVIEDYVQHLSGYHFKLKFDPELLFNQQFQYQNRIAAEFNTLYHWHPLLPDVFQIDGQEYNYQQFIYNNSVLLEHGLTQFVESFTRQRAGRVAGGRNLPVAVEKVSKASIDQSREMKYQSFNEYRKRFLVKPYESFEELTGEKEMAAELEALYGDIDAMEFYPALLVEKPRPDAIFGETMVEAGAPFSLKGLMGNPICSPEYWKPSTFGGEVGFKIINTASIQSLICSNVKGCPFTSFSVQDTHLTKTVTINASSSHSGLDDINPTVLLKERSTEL

| Structure (SMILES) | inhibition in vivo at 20 mg/kg [1] | inhibition in vivo at 20 mg/kg [2] | Activity [3] | Activity [4] | inhibition [5] | inhibition [6] |
| --- | --- | --- | --- | --- | --- | --- |
| COc1cc(C)c(Cl)cc1C1=NN(c2ccc(S(N)(=O)=O)cc2)C(c2ccc(N(C)C)cc2)C1 (stereo not drawn) | 78.9% | 95.2% | Non-toxic | Non-toxic | inactive | Active |
| COc1cc(C)c(Cl)cc1C1=NN(c2ccc(S(N)(=O)=O)cc2)C(c2cc(OC)c(OC)c(OC)c2)C1 (stereo not drawn) | 34.2% | 21.4% | – | – | – | – |
